Rows were chosen to be rich in hits. Some 5% of all compounds tested hit in one or more screens of this group.
Mdm2-MdmX inh: human Mdm2/MdmX binding inhibition; actives 3% (n = 330,000); inhibition, % at 8 µM; SaOS-2 split-luciferase Mdm2/MdmX complementation, luminescence; O15151+Q00987;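 active = inhibition of at least 50% at 8 µM in the primary screen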
Target sequence (O15151 whole entry, looked up): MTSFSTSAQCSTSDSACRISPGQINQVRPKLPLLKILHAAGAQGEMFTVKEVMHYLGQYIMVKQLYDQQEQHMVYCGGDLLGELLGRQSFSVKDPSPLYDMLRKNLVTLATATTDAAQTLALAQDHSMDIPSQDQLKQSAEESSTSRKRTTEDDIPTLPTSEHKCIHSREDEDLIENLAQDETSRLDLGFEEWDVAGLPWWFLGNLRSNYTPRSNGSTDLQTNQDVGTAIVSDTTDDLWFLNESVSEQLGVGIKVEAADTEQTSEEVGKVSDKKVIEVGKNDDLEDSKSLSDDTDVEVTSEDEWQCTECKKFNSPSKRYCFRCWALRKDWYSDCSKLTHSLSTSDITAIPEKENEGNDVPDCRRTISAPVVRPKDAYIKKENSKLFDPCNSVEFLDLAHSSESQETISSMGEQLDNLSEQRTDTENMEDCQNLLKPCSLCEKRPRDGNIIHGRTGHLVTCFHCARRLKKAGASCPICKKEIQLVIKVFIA
Target sequence (Q00987 whole entry, looked up): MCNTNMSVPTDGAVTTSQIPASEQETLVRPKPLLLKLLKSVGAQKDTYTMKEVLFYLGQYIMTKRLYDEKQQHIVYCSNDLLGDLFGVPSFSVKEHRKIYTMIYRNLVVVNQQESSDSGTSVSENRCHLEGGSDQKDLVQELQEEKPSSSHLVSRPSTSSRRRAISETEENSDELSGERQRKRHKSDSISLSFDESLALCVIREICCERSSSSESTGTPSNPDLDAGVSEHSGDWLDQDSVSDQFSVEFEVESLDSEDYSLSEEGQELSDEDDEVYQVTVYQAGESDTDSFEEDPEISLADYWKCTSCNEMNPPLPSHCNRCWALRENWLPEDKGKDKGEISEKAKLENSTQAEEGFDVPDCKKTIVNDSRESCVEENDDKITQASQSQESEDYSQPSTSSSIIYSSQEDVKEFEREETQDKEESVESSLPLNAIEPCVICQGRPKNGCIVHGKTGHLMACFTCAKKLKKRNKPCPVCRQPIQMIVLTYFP
UPR XBP1 act: activators of adaptive arm of unfolded protein response (XBP1). CHO-XBP1 luciferase reporter, IRE1-XBP1 UPR activation, luminescence; percent of tunicamycin response, DMSO as zero. activation, % at 20 µM. actives 0.33% (n = 330,000). AID 463104;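 active = versus positive control, 20 µM dose yields 30% or more activation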
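Material: CHO-XBP1 cells stably carrying IRE1-XBP1-driven luciferase reporter / Amount: 1000 cells per well / Compound: 20 µM, 1% DMSO / Times: 6 h treatment, 37 °C / Detection: luciferase luminescence / Measure: % activation of reporter signal versus tunicamycin and DMSO controls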
CHOP UPR activ: apoptotic UPR (CHOP) activation. CHO-CHOP luciferase reporter, luminescence; percent of tunicamycin response over DMSO baseline. activation, % at 10 µM. actives 0.34% (n = 330,000). AID 449763;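 active = at 10 µM dose, activation of 40% or more, normalized to positive control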
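System: CHO-CHOP luciferase reporter cell line; amount: 500 cells/well; buffer or medium: F12 medium containing 10% fetal bovine serum; incubation: 6 h compound exposure at 37 °C after overnight seeding; measured by: luciferase luminescence after 10 min with Steady-Glo reagent; evaluation: % reporter activation, DMSO baseline versus tunicamycin full activation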
CSC inhib: cancer stem cell inhibition; cancer stem cell-like cells viability, luminescence; inhibition, % at 7.5 µM; actives 1.1% (n = 300,000); in the data active = inhibition above about 75%; tested in HMLE shEcad cells
T cruzi repl: blocks replication of Trypanosoma cruzi. T. cruzi beta-gal in NIH3T3, luminescence, 90 h. inhibition, % (no concentration beside the values). actives 1.4% (n = 300,000);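 active = mean inhibition across valid replicates above about 55%, limit read from the data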;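 note: signal also drops with host cell toxicity which is not excluded here; higher percent means less beta-gal luminescence so fewer parasites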
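Material: NIH/3T3 host cells with β-galactosidase reporter T. cruzi; Input: 5,000 host fibroblasts per well; Medium: DMEM, 2% fetal bovine serum; Compound: 50 nL DMSO compound solution per well; Schedule: 3 h host attachment, then at least 90 h co-culture; Detection: luminescent β-galactosidase signal after 60 min lysis.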
Beta apoptosis: blocks beta cell apoptosis. INS-1E cytokine-induced death, ATP luminescence, 48 h; percent of positive-control rescue, neutral wells zero. protection from apoptosis, % (no concentration beside the values). actives 0.8% (n = 300,000). AID 435005;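 active = Every replicate reaches about 75%, or at least half do and their mean reaches it too, limit read from the data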;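 note: higher means more ATP so stronger rescue from cytokine killing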
Mdm2-MdmX conf: confirmation of human Mdm2/MdmX interaction inhibitors; actives 55% (n = 10,000); AID 489028; shares compounds with Mdm2-MdmX inh; Mdm2-MdmX binding, luminescent assay; inhibition, % at 8 µM; in the data active = inhibition above about 40%
Full FLuc ctr: full-length luciferase inhibition in Mdm2/MdmX counter-screen | AID 504607 | shares compounds with Mdm2-MdmX inh | inhibition, % at 8 µM | actives 77% (n = 6,200) | SaOS-2 full-length luciferase counterscreen, luminescence;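 active = mean inhibition at 8 µM reaching about 37%, which flags the compound as non-specific, limit read from the data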;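 note: p53-null SaOS-2 cells with luciferase driven by a doxycycline-inducible promoter; compound on cells about two nights before reading with doxycycline added after day one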
A number is an active result.

Results for COc1cccc(NC2=NCCCS2)c1 ?
Mdm2-MdmX inh: inactive; UPR XBP1 act: inactive; CHOP UPR activ: inactive; CSC inhib: inactive; T cruzi repl: inactive; Beta apoptosis: inactive

What do the screens show for `O=c1[nH]c(=O)n(C2CCCCC2)c(O)c1/C=C/C=Nc1ccccc1`?
Mdm2-MdmX inh: inactive; UPR XBP1 act: inactive; CHOP UPR activ: inactive; CSC inhib: inactive; T cruzi repl: inactive; Beta apoptosis: inactive

Results for COC(=O)C1=C(c2ccc(-c3ccccc3)c(F)c2)C[C@@H]2CC[C@H]1N2C(=O)NC1CCCCC1 ?
Mdm2-MdmX inh: 69.2; UPR XBP1 act: inactive; CHOP UPR activ: inactive; CSC inhib: inactive; Beta apoptosis: inactive; Mdm2-MdmX conf: 41.3; Full FLuc ctr: 64.0

Results for CC(=O)OC1CC[C@]2(C#N)[C@H]3CC[C@]4(C)[C@H](C5C=CC(=O)O5)CCC4(O)C3CCC2(O)C1 (some centres undefined) ?
Mdm2-MdmX inh: inactive; UPR XBP1 act: inactive; CHOP UPR activ: inactive; CSC inhib: inactive; T cruzi repl: inactive; Beta apoptosis: inactive

How did CCOC(=O)c1c(C)n(Cc2ccccc2)c2ccc(OCC(O)CNC(C)(C)C)cc12 (centres undefined) do in these assays?
Mdm2-MdmX inh: 50.9; UPR XBP1 act: inactive; CHOP UPR activ: inactive; CSC inhib: inactive; T cruzi repl: inactive; Beta apoptosis: inactive; Mdm2-MdmX conf: inactive

What do the screens show for `COc1ccc(-n2c(/C=C/c3ccc(O)cc3)nc3ccccc3c2=O)cc1`?
Mdm2-MdmX inh: 50.2; UPR XBP1 act: inactive; CHOP UPR activ: inactive; CSC inhib: inactive; T cruzi repl: inactive; Mdm2-MdmX conf: inactive

What do the screens show for `O=C(N/N=C/c1c(O)n(CCc2ccccc2)c(=O)[nH]c1=O)c1ccccc1O`?
Mdm2-MdmX inh: inactive; UPR XBP1 act: inactive; CHOP UPR activ: inactive; CSC inhib: inactive; T cruzi repl: inactive; Beta apoptosis: inactive

Results for CC(C)(C)c1cc([N+](=O)[O-])cc(C(C)(C)C)c1O ?
Mdm2-MdmX inh: 88.4; UPR XBP1 act: inactive; CHOP UPR activ: inactive; CSC inhib: inactive; T cruzi repl: inactive; Beta apoptosis: 99.9; Mdm2-MdmX conf: inactive

What do the screens show for `Cc1cc(OCC(=O)N2CCC(C(=O)O)CC2)c2c3c(c(=O)oc2c1)CCC3`?
Mdm2-MdmX inh: inactive; UPR XBP1 act: inactive; CHOP UPR activ: inactive; CSC inhib: inactive; T cruzi repl: inactive; Beta apoptosis: inactive

Results for CC(C)c1ccc(N2C(=O)NC(=O)/C(=C\c3cnc(-c4ccccc4)nc3)C2=O)cc1 ?
Mdm2-MdmX inh: inactive; UPR XBP1 act: inactive; CHOP UPR activ: inactive; CSC inhib: inactive; T cruzi repl: inactive; Beta apoptosis: inactive

Results for Cc1cc(C(=O)O)c(C)n1C1CC1 ?
Mdm2-MdmX inh: inactive; UPR XBP1 act: inactive; CHOP UPR activ: inactive; CSC inhib: inactive; T cruzi repl: inactive; Beta apoptosis: inactive

Results for COc1c(C)cc(C(=O)C2CCCN(Cc3cccc(C)n3)C2)cc1C (centres undefined) ?
Mdm2-MdmX inh: inactive; UPR XBP1 act: inactive; CHOP UPR activ: inactive; CSC inhib: inactive; T cruzi repl: inactive; Beta apoptosis: inactive

What do the screens show for `Cc1nc2ccccc2c(=O)n1-c1ccc(-c2ccccc2)cc1`?
Mdm2-MdmX inh: inactive; UPR XBP1 act: inactive; CHOP UPR activ: inactive; CSC inhib: inactive; T cruzi repl: inactive; Beta apoptosis: inactive

What do the screens show for `N#CC1=C(N)Oc2c(c(=O)sc3ccccc23)C1c1cccnc1` (centres undefined)?
Mdm2-MdmX inh: 52.1; UPR XBP1 act: inactive; CHOP UPR activ: inactive; CSC inhib: inactive; T cruzi repl: 76.8; Beta apoptosis: inactive; Mdm2-MdmX conf: 60.4; Full FLuc ctr: 56.5

What do the screens show for `C[C@]12CCC3C(C(=O)C[C@H]4C[C@@H](O)CC[C@]34C)C1CCC2=O` (some centres undefined)?
Mdm2-MdmX inh: inactive; UPR XBP1 act: inactive; CHOP UPR activ: inactive; CSC inhib: inactive; Beta apoptosis: inactive

What do the screens show for `Oc1cc(Cl)ccc1Oc1ccc(Cl)cc1Cl`?
Mdm2-MdmX inh: 66.4; UPR XBP1 act: inactive; CHOP UPR activ: inactive; CSC inhib: inactive; T cruzi repl: inactive; Beta apoptosis: inactive; Mdm2-MdmX conf: inactive

What do the screens show for `Cc1[nH]c2ccc(OC(F)(F)F)cc2c1CCNCc1ccc(Cl)cc1`?
Mdm2-MdmX inh: 82.6; UPR XBP1 act: inactive; CHOP UPR activ: inactive; CSC inhib: 104.4; T cruzi repl: inactive; Beta apoptosis: inactive; Mdm2-MdmX conf: 50.6; Full FLuc ctr: 47.6

How did CCCCn1c(=O)c(C(=O)Nc2cccc(C)c2)c(O)c2ccccc21 do in these assays?
Mdm2-MdmX inh: inactive; UPR XBP1 act: inactive; CHOP UPR activ: inactive; CSC inhib: inactive; T cruzi repl: inactive

Results for CN1C2CCC1C(C(=O)O)C(O)C2 (centres undefined) ?
Mdm2-MdmX inh: inactive; UPR XBP1 act: inactive; CHOP UPR activ: inactive

What do the screens show for `Clc1ccc(C[n+]2c(-c3ccccc3)cc(-c3ccccc3)cc2-c2ccccc2)cc1`?
Mdm2-MdmX inh: 89.9; UPR XBP1 act: inactive; CHOP UPR activ: inactive; CSC inhib: inactive; T cruzi repl: 56.3; Beta apoptosis: 122.4; Mdm2-MdmX conf: 83.8; Full FLuc ctr: inactive

How did CN[C@@H]1C[C@@H](c2ccc(Cl)c(Cl)c2)c2ccccc21 do in these assays?
Mdm2-MdmX inh: 82.2; UPR XBP1 act: inactive; CHOP UPR activ: inactive; CSC inhib: inactive; T cruzi repl: inactive; Beta apoptosis: inactive; Mdm2-MdmX conf: inactive

How did Cc1cc(C)n(-c2ccc(NN=C(C#N)C#N)cc2)n1 do in these assays?
Mdm2-MdmX inh: 62; UPR XBP1 act: inactive; CHOP UPR activ: inactive; CSC inhib: inactive; T cruzi repl: inactive; Beta apoptosis: inactive; Mdm2-MdmX conf: 58; Full FLuc ctr: 57

Results for CCCCn1c(=O)c(C(=O)Nc2ccccc2C)c(O)c2ccccc21 ?
Mdm2-MdmX inh: inactive; UPR XBP1 act: inactive; CHOP UPR activ: inactive; CSC inhib: inactive; T cruzi repl: inactive; Beta apoptosis: inactive

What do the screens show for `CCCc1cc(=O)oc2cc(OCC(=O)N3CCC(C(=O)O)(c4ccccc4)CC3)ccc12`?
Mdm2-MdmX inh: inactive; UPR XBP1 act: inactive; CHOP UPR activ: inactive; CSC inhib: inactive; T cruzi repl: inactive; Beta apoptosis: inactive

Results for CCN1C(=O)/C(=C/c2ccc(N(CC)CC)cc2OC)C(=O)NC1=S ?
Mdm2-MdmX inh: inactive; UPR XBP1 act: inactive; CHOP UPR activ: inactive; T cruzi repl: inactive; Beta apoptosis: inactive

Source: PubChem (several laboratories)
